# A selection: hits, their analogues and other compounds. The true share with any hit is near 2.3%.
# MsrA inh: bovine MsrA enzyme inhibitors, primary screen, biochemical, absorbance, HTS | Methionine sulfoxide reductase A (Bos taurus) | purified bovine MsrA, absorbance read-out | inhibition, % at 15.5 µM | 0.75% of 360,000 active; in the data active means inhibition above about 4.5%;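 further: 0% = vehicle wells with enzyme and 100% = reference inhibitor wells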
# MC4R antag cAMP: MC4R antagonists of cAMP signaling, primary screen, cell-based, TR-FRET, antagonist arm of biased-ligand search; Melanocortin receptor 4 (Homo sapiens), P32245; MC4R-expressing cells, MTII-stimulated cAMP, LANCE TR-FRET; inhibition, % at 6.5 µM; 0.48% of 360,000 active;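 active means inhibition above its plate's cutoff, the mean of tested wells on that plate plus 3 SD, cut at about 29% in these data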;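 further: 0% = Melanotan II alone and 100% = Melanotan II plus saturating MCL0020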
# Target sequence (P32245 whole entry, looked up): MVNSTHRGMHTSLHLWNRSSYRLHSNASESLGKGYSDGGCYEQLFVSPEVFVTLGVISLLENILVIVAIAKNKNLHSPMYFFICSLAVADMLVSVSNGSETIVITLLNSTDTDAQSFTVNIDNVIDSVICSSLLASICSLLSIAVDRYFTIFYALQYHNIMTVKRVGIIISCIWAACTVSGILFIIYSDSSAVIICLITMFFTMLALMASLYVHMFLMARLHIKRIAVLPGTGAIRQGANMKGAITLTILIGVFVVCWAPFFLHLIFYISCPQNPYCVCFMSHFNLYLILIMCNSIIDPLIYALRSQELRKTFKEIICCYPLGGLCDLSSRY
#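 Material: human MC4R-expressing U2OS cells. Probe or stimulus: Melanotan II challenge. Dosing: 6.5 µM single dose. Times: 30-min compound, 1-h challenge, 1-h detection, room temperature. Technique: TR-FRET with Eu-cAMP and labeled anti-cAMP, 671 nm. Replication: singlicate.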
# MC4R ag barr: MC4R agonists recruiting beta-arrestin, primary screen, cell-based, luminescence, agonist arm of biased-ligand search | Melanocortin receptor 4 (Homo sapiens), P32245 | U2OS MC4R beta-arrestin complementation; percent of melanotan II response, DMSO zero | activation, % at 8.9 µM | 0.98% of 360,000 active;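 active means activation above a per-plate cutoff, the mean activation of sample wells on that plate plus 3 SD, cut at about 8% in these data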
# bovine MsrA act: bovine MsrA enzyme activators, primary screen, biochemical, absorbance, HTS. Methionine sulfoxide reductase A (Bos taurus). purified bovine MsrA, absorbance read-out. activation, % at 10.6 µM. 0.3% of 360,000 active; in the data active means activation above about 7.5%;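 further: 0% = vehicle and 100% = reference activator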
# * marks the source's active call; other numbers are inactive results; nt = no result given.
SMILES,MsrA inh,MC4R antag cAMP,MC4R ag barr,bovine MsrA act
CC1=NCCc2c1[nH]c1cc(O)ccc21,2,-14,-1,-7
COC(=O)C1=C(c2ccc(OC(F)(F)F)cc2)C[C@@H]2CC[C@H]1N2C(=O)NCCNC(C)=O,-1,10,1,-5
O=C(O)c1cc2ccccc2oc1=O,-1,11,0,-1
CCOc1cc(C=O)ccc1O,4.6*,4,0,-10
O=C(NCP(=O)(Oc1ccccc1)Oc1ccccc1)OCc1ccccc1,0,nt,nt,-7
COC(=O)C1=C(c2ccc(OC(F)(F)F)cc2)C[C@@H]2CC[C@H]1N2C(=O)NCCOc1ccc(OC)cc1,10.0*,11,3,-1
Cc1c(Cl)cccc1NC(=S)N1CC2CC(C1)c1cccc(=O)n1C2 (centres undefined),0,1,1,6
C=C(COC(C)=O)CC1CC(O)[C@]2(C)OC3CC4OC5C[C@]6(C)O[C@]7(C)CCC8OC9C[C@]%10(C)OC%11C(C)=CC(=O)OC%11CC%10OC9C[C@@H](C)C8OC7CC6O[C@]5(C)C/C=C\C4OC3CC2O1 (some centres undefined),nt,6,0,9.7*
c1ccc2c(c1)[IH]c1ccccc1-2,85*,-12,-1,-10
CC(O)(CS(=O)(=O)c1ccccc1)C(=O)Nc1ccc(C(F)(F)F)cc1 (centres undefined),0,4,1,0
CC12CC[C@H]3[C@@H](CCC4(O)C[C@H](O)CCC34/C=N/NC(=O)c3ccc(O)cc3)C1(O)CCC2C1=CC(=O)OC1 (some centres undefined),1,15,1,-4
COc1ccc2c3c([nH]c2c1)C(C)=NCC3,4,4,0,11*
CCOc1ccc(-n2c(-c3cccs3)nc3ccccc3c2=O)cc1,1,6,2,-2
CCn1nc(-c2cccs2)nc2c(=O)n(C)c(=O)nc1-2,nt,-38,1,59*
O=C1NC(=O)N(Cc2ccco2)C(=O)/C1=C/c1ccc(-c2cccc([N+](=O)[O-])c2)o1,nt,31*,-1,-12
C[C@H]1CNCCN1c1ccc(N2CC[C@@H](O)C2)c(C#N)c1,2,nt,nt,nt
CN(C)c1ccc(/C=C2/C(=O)NC(=O)N(Cc3ccco3)C2=O)cc1,3,12,1,-5
C/C1=C\[C@@H](C)C/C=C/[C@H]2[C@@H]3O[C@]3(C)[C@@H](C)[C@H]3[C@H](Cc4c[nH]c5ccccc45)NC(=O)[C@]32C(=O)/C=C/C(=O)[C@@H]1O,nt,-13,-2,8.1*
CCN(CC)c1ccc(/C=C2/C(=O)NC(=O)N(Cc3ccco3)C2=O)cc1,4.6*,12,0,-10
CC(O)(CS(=O)(=O)c1cccc(C(F)(F)F)c1)C(=O)Nc1cccc(C(F)(F)F)c1 (centres undefined),0,4,10.0*,-1
CC(=O)OC1CC(OC2C(O)CC(OC3C(O)CC(OC4CCC5(C)C(CCC6C5CCC5(C)C(C7=CC(=O)OC7)CCC65O)C4)OC3C)OC2C)OC(C)C1OC1OC(CO)C(O)C(O)C1O (centres undefined),0,-5,33*,-4
CC1OC(OC2CC(O)C3(CO)C4C(O)CC5(C)C(C6=CC(=O)OC6)CCC5(O)C4CCC3(O)C2)C(O)C(O)C1O (centres undefined),0,13,16*,1
CC1=CC2/C=C(\C)CCC(O)C(O)/C=C/C(=O)C23C(=O)NC(CC(C)C)C3C1C (centres undefined),nt,8,-2,-1
CCOc1cccc(CNCCc2c(C)[nH]c3ccc(OC(F)(F)F)cc23)c1O,-2,8,17*,0
C[C@@H]1O[C@@H](O[C@H]2C[C@@H](O)[C@]3(CO)[C@H]4[C@H](O)C[C@]5(C)[C@@H](C6COC(=O)C6)CC[C@]5(O)[C@@H]4CC[C@]3(O)C2)[C@H](O)[C@H](O)[C@H]1O (some centres undefined),-1,6,24*,-2
C=CCN1C(=O)NC(=O)/C(=C\c2ccc(-c3ccccc3[N+](=O)[O-])o2)C1=O,0,13,0,-11
CCCCOc1ccc(CCN)cc1Cl,0,5,8.3*,-1
CCOC(=O)c1c(C=O)c2ccccc2n1Cc1ccccc1F,4.6*,18,2,-3

# Source: PubChem BioAssay (The Scripps Research Institute Molecular Screening Center)
